Experimental data collected from several papers.
Lines come from different studies, so protocols differ.
Read-out: cell growth or viability

With O=C(CCCCCCC(=O)Nc1ccccc1)NO the CC50 was 5.94 µM (LLC-MK2; MTS; 48 h).
With CCOC(=O)c1csc(NN=C(C)c2ccccc2)n1 the CC50 was 292 µM (LLC-MK2; MTT; 96 h; pH 7.2).
With O=c1[nH]cc(F)c(=O)[nH]1 the CC50 was 390 µM (Caco-2; crystal violet; 72 h).
CCc1nc(-c2cnc3ccc(-c4ccccc4N)cc3c2)no1 has a CC50 of 21 µM (RD; ATP luminescence; 72 h).
For CCOC(=O)CC1SC(=NN=Cc2cccc(O)c2)NC1=O (centres unmarked), the CC50 was 614 µM (LLC-MK2; MTT; 96 h; pH 7.2).
CCOC(=O)c1cnc2ccc(-c3ccc(C(C)C)cc3)cc2c1 has a CC50 of over 2.5 µM (RD; ATP luminescence; 72 h).
Cc1cn([C@H]2C[C@H](N=[N+]=[N-])[C@@H](CO)O2)c(=O)[nH]c1=O gave a CC50 of 56.1 µM (Caco-2; crystal violet; 72 h).
For CCOC(=O)c1csc(NN=Cc2cccc(OC)c2)n1, the CC50 was 641 µM (LLC-MK2; MTT; 96 h; pH 7.2).
CN1CCc2c(c3ccccc3n2Cc2ccc(C(=O)NO)cc2)C1 gave a CC50 of over 20 µM (LLC-MK2; MTS; 48 h).
With Cc1cc2ccccc2n1CCNC(=O)c1ccc(N2CCOCC2)c(F)c1 the CC50 was under 500 µM (C6 glioma).
CCC[C@H](NC(=O)[C@@H](NC(=O)[C@@H](NC(=O)CC12CC3CC(CC(C3)C1)C2)C(C)(C)C)C1CCCCC1)C(=O)C(=O)NC1CC1 gave a CC50 of under 2 µM (RD; neutral red).
CCN(CC)c1ccc(C(=O)NCCc2c(C)[nH]c3ccccc23)cc1 gave a CC50 of under 500 µM (C6 glioma).
CCOC(=O)CC1SC(=NN=C2CCCc3ccccc32)NC1=O (centres unmarked) gave a CC50 of 280 µM (LLC-MK2; MTT; 96 h; pH 7.2).
CCC[C@H](NC(=O)[C@H](CC1CCCCC1)NC(=O)[C@@H](NC(=O)CC12CC3CC(CC(C3)C1)C2)C(C)(C)C)C(=O)C(=O)NC1CC1 has a CC50 of under 2 µM (RD; neutral red).
